Data as given in EPA's CvTdb concentration-time database.

Experiments:
rat [1] = assay: concentration in serum after dosing; details: dosed: benzo[a]pyrene, 20 mg/kg, oral, male, Wistar
rat [2] = details: dosed: benzo[a]pyrene, 1 mg/kg, iv, male, Sprague Dawley
rat [3] = details: dosed: benzo[a]pyrene, 1 mg/kg, iv, male, Sprague Dawley; remark: listed apart in the source
rat [4] = details: dosed: benzo[a]pyrene, 50 umol/kg, oral, male, Wistar
rat [5] = details: dosed: benzo[a]pyrene, 10 umol/kg, dermal, duration: continuous, male, Wistar
rat [6] = details: dosed: benzo[a]pyrene, 20 umol/kg, oral, male, Wistar
rat [7] = details: dosed: benzo[a]pyrene, 10 umol/kg, oral, male, Wistar
rat [8] = details: dosed: benzo[a]pyrene, 50 umol/kg, dermal, duration: continuous, male, Wistar
rat [9] = details: dosed: benzo[a]pyrene, 20 umol/kg, dermal, duration: continuous, male, Wistar
rat [10] = assay: concentration in blood after dosing; details: dosed: perchloroethylene, 12500 ppm, dermal, duration: 4 hr, male, F344
rat [11] = assay: concentration in blood after dosing; details: male
rat [12] = assay: concentration in blood after dosing; details: dosed: perchloroethylene, 12500 ppm, dermal, duration: 4 hr, male, F344; remark: listed apart in the source
rat [13] = assay: concentration in blood after dosing; details: dosed: perchloroethylene, 12500 ppm, dermal, duration: 4 hr, male, F344; remark: listed apart in the source
human = assay: amount in urine after dosing (umol); details: dosed: tert-amyl methyl ether, 38.4 ppm, inhalation, duration: 4 hr
In short: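 Sampling and analytical methods are those of each source and frequently went unreported. The concentration-versus-time and amount-versus-time points were compiled from published in vivo toxicokinetic studies and two structured collections. Most were digitised from plot screenshots with WebPlotDigitizer, with others copied from tables, in the reported units.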

rat [14] = assay: amount in urine after dosing (umol); details: dosed: tert-amyl methyl ether, 38.4 ppm, inhalation, duration: 4 hr, F344 (Harlan Winkelmann)
Rat [15] = assay: concentration in blood after dosing; details: dosed: Naphthalene, 1 mg/kg, iv, Male, F344
Rat [16] = assay: concentration in blood after dosing; details: dosed: Naphthalene, 3 mg/kg, iv, Male, F344
Rat [17] = assay: concentration in blood after dosing; details: dosed: Naphthalene, 10 mg/kg, iv, Male, F344
Rat [18] = assay: concentration in blood after dosing; details: dosed: Naphthalene, 1 mg/kg, iv, Male, F344; remark: listed apart in the source
Rat [19] = assay: concentration in blood after dosing; details: dosed: Naphthalene, 10 mg/kg, iv, Male, F344; remark: listed apart in the source
Rat [20] = assay: concentration in blood after dosing; details: dosed: Naphthalene, 3 mg/kg, iv, Female, F344
Rat [21] = assay: concentration in blood after dosing; details: dosed: Naphthalene, 3 mg/kg, iv, Male, F344; remark: listed apart in the source
Rat [22] = assay: concentration in blood after dosing; details: dosed: Naphthalene, 1 mg/kg, iv, Female, F344
Rat [23] = assay: concentration in blood after dosing; details: dosed: Naphthalene, 1 mg/kg, iv, Female, F344; remark: listed apart in the source
Rat [24] = assay: concentration in blood after dosing; details: dosed: Naphthalene, iv, F344
rat [25] = assay: concentration in urine after dosing; details: dosed: benzo(a)pyrene, iv, male, Sprague Dawley
rat [26] = assay: concentration in adipose after dosing; details: dosed: benzo(a)pyrene, 40 umol/kg, iv, male, Sprague Dawley
rat [27] = assay: concentration in kidney after dosing; details: dosed: benzo(a)pyrene, 40 umol/kg, iv, male, Sprague Dawley
rat [28] = assay: concentration in feces after dosing; details: dosed: benzo(a)pyrene, 40 umol/kg, iv, male, Sprague Dawley
rat [29] = assay: concentration in lung after dosing; details: dosed: benzo(a)pyrene, 40 umol/kg, iv, male, Sprague Dawley
rat [30] = assay: concentration in liver after dosing; details: dosed: benzo(a)pyrene, 40 umol/kg, iv, male, Sprague Dawley
rat [31] = assay: concentration in skin after dosing; details: dosed: benzo(a)pyrene, 40 umol/kg, iv, male, Sprague Dawley
rat [32] = assay: concentration in blood after dosing; details: dosed: hexane, 60000 ppm, dermal, duration: 4 hr, male, F344
rat [33] = assay: concentration in blood after dosing; details: dosed: hexane, 60000 ppm, dermal, duration: 4 hr, male, F344; remark: listed apart in the source
rat [34] = assay: concentration in blood after dosing; details: dosed: hexane, 60000 ppm, dermal, duration: 4 hr, male, F344; remark: listed apart in the source
rat [35] = assay: concentration in blood after dosing; details: dosed: hexane, 60000 ppm, dermal, duration: 4 hr, male, F344; remark: listed apart in the source
Rat [36] = details: dosed: dibromoacetic acid, 100 mg/kg, oral, Male, F344
Rat [37] = details: dosed: dibromoacetic acid, 100 mg/kg, oral, Male, F344; remark: listed apart in the source
Rat [38] = details: dosed: dibromoacetic acid, 40 mg/kg, oral, Male, F344
Rat [39] = details: dosed: dibromoacetic acid, 40 mg/kg, oral, Male, F344; remark: listed apart in the source
Rat [40] = details: dosed: dibromoacetic acid, 100 mg/kg, oral, Male, F344; remark: listed apart in the source
Rat [41] = details: dosed: dibromoacetic acid, 40 mg/kg, oral, Male, F344; remark: listed apart in the source

Oc1ccc2ccc3c4ccccc4cc4ccc1c2c43 [3-hydroxybenzo[a]pyrene]
Details	amount in feces after dosing [ng]	amount in urine after dosing [ng]	concentration in serum [ng/mL]
rat [1], 1.009 h	–	–	1.32
rat [1], 2.018 h	–	–	1.26
rat [1], 3.995 h	–	–	5.22
rat [1], 6.005 h	–	–	4.15
rat [1], 7.982 h	–	–	2.24
rat [1], 9.992 h	–	–	1.6
rat [2], 10.02 h	–	46.8	–
rat [2], 23.97 h	–	166	–
rat [2], 47.95 h	–	220	–
rat [2], 71.92 h	–	269	–
rat [2], 95.9 h	–	310	–
rat [2], 119.75 h	–	346	–
rat [3], 10.07 h	4790	–	–
rat [3], 24.05 h	16900	–	–
rat [3], 48.1 h	22700	–	–
rat [3], 72.03 h	23700	–	–
rat [3], 96.08 h	24500	–	–
rat [3], 120 h	24900	–	–

Oc1ccc2ccc3c4ccccc4cc4ccc1c2c43 [3-OH-benzo[a]pyrene]
Details	amount in urine after dosing [µg]
rat [4], 23.43 h	7.37
rat [4], 47.73 h	18.4
rat [4], 71.9 h	31.3
rat [4], 95.37 h	33.1
rat [4], 120.29 h	33.4
rat [4], 144.04 h	33.6
rat [5], 23.76 h	0.169
rat [5], 48.25 h	1.6
rat [5], 72.44 h	5.62
rat [5], 96.26 h	8.27
rat [5], 120.41 h	10.3
rat [5], 145.21 h	10.7
rat [6], 24.03 h	3.66
rat [6], 47.78 h	5.43
rat [6], 72.42 h	7.03
rat [6], 96.58 h	7.51
rat [6], 121.02 h	8.21
rat [6], 144.77 h	8.23
rat [7], 23.94 h	0.884
rat [7], 48.41 h	1.94
rat [7], 72.16 h	3.75
rat [7], 96.63 h	4.84
rat [7], 120.41 h	5.22
rat [7], 144.81 h	5.41
rat [8], 23.15 h	4.97
rat [8], 47.4 h	8.97
rat [8], 71.67 h	13.3
rat [8], 95.8 h	17.3
rat [8], 120.35 h	20
rat [8], 144.4 h	20.8
rat [9], 23.4 h	0.591
rat [9], 48.57 h	2.38
rat [9], 72.51 h	6.61
rat [9], 96.49 h	9.6
rat [9], 120.43 h	10.6
rat [9], 145.24 h	11

ClC(Cl)=C(Cl)Cl [perchloroethylene]
concentration in blood [ng/mL]
Details	0.5 h	1 h	2 h	3 h	4 h
rat [10]	17000	45000	39600	31600	42600
rat [12]	6940	32300	29900	17500	32300
rat [13]	3610	15200	19600	13900	29200

rat [11], dosed: perchloroethylene, 12500 ppm, dermal, duration: 4 hr, F344
Details	concentration in blood [ng/mL]
0.5 h	20600
1 h	21100
2 h	21500
3 h	25200
4 h	29200

CCC(C)(O)C(=O)O (stereo not given) [2-hydroxy-2-methyl butyrate]
Details	amount in urine
human, 0.1093 h	54.7
human, 6.284 h	93.4
human, 12.15 h	100
human, 18.2 h	59.9
human, 24.12 h	39.1
human, 30.12 h	33.6
human, 36.29 h	57.8
human, 42.13 h	29.8
human, 48.22 h	51.6
rat [14], 5.978 h	0.204
rat [14], 12 h	0.29
rat [14], 18.07 h	0.213
rat [14], 24.08 h	0.0776
rat [14], 29.94 h	0.0345
rat [14], 36.02 h	0.092
rat [14], 42.04 h	0.103
rat [14], 48.11 h	0.0517

c1ccc2ccccc2c1 [Naphthalene]
concentration in blood [ng/mL]
Details	1 h	2 h	2 min	4 h	5 min	6 h	8 h	10 min	20 min	40 min
Rat [15]	36.2	–	1390	–	701	–	–	312	127	54.8
Rat [16]	133	52.1	6890	19.3	4770	–	–	2440	736	255
Rat [17]	407	172	–	76.7	8050	38.2	–	4930	2640	839
Rat [18]	30.5	–	1300	–	625	–	–	340	82.5	46.6
Rat [19]	487	172	–	90.2	8740	47.3	33.3	4000	2610	661
Rat [20]	103	47	2870	26.7	1900	27.7	24.2	942	468	151
Rat [21]	169	82.8	–	–	2000	–	–	3690	1240	306
Rat [22]	21.2	–	1740	–	548	–	–	204	29.3	34.3
Rat [23]	–	–	21.4	–	51.6	23.6	–	–	20.5	–

concentration in blood [ng/mL], Rat [24]
Details	1 mg/kg	3 mg/kg	10 mg/kg
1 h, Female	–	80	–
1 h, Male	34.8	172	446
2 h, Female	–	35.1	–
2 h, Male	–	233	214
2 min, Female	1330	2780	–
2 min, Male	3260	260	–
4 h, Male	–	87.1	90
5 min, Female	770	1480	–
5 min, Male	677	152	11200
6 h, Male	–	90.9	58.5
8 h, Male	–	20.6	38.1
10 min, Female	407	1380	–
10 min, Male	315	215	6220
12 h, Male	–	–	21.5
20 min, Female	120	375	–
20 min, Male	107	185	2850
40 min, Female	43	125	–
40 min, Male	–	173	860

Oc1ccc2ccc3c4ccccc4cc4ccc1c2c43 [3-hydroxybenzo(a)pyrene]
concentration in urine, rat [25]
Details	2 h	4 h	4.5 h	8 h	16 h	24 h	33 h	48 h	72 h
0.01 mg/kg	–	–	0.000494 mg/kg	–	–	0.000582 mg/kg	–	6.8e-05 mg/kg	2.3e-05 mg/kg
0.05 mg/kg	–	–	0.0016 mg/kg	–	–	0.0025 mg/kg	–	0.000305 mg/kg	0.000115 mg/kg
40 umol/kg	0.0001 µmol/kg	0.0022 µmol/kg	–	0.0119 µmol/kg	0.0604 µmol/kg	0.068 µmol/kg	0.19 µmol/kg	0.149 µmol/kg	0.209 µmol/kg

Details	concentration in adipose, rat [26] [µmol/kg]	concentration in feces, rat [28] [µmol/kg]	concentration in kidney, rat [27] [µmol/kg]	concentration in liver, rat [30] [µmol/kg]	concentration in lung, rat [29] [µmol/kg]	concentration in skin, rat [31] [µmol/kg]
2 h	0.0241	0.0001	0.195	0.49	0.023	0.385
4 h	0.0381	0.0004	0.429	0.588	0.0236	0.232
8 h	0.0582	0.0035	0.65	0.141	0.0176	0.135
16 h	0.0348	0.471	0.583	0.0819	0.0153	0.103
24 h	0.033	4.71	0.347	0.0528	0.0102	0.041
33 h	0.0322	7.72	0.293	0.0505	0.0085	0.0215
48 h	0.0192	8.75	0.0936	0.0149	0.0047	0.0148
72 h	0.0114	12.9	0.0512	0.0096	0.0045	0.0073

rat [11], dosed: benzo(a)pyrene, 40 umol/kg, iv, Sprague Dawley
Details	concentration in blood [µmol/kg]
2 h	0.105
4 h	0.0863
8 h	0.0912
16 h	0.0388
24 h	0.0235
33 h	0.0142
48 h	0.0084
72 h	0.0047

CCCCCC [hexane]
concentration in blood [ng/mL]
Details	0.5 h	1 h	2 h	3 h	4 h
rat [32]	1500	31.2	–	304	804
rat [33]	–	708	112	414	–
rat [34]	1240	804	1100	1300	999
rat [35]	–	406	812	796	200

rat [11], dosed: hexane, 60000 ppm, dermal, duration: 4 hr, F344
Details	concentration in blood [ng/mL]
0.5 h	606
1 h	903
2 h	500

O=C(O)C(Br)Br [dibromoacetic acid]
amount in urine after dosing [µg]
Details	Rat [36]	Rat [37]	Rat [38]	Rat [39]	Rat [40]	Rat [41]
2 h	–	–	0.735	–	17.7	–
4 h	55.8	61.7	–	8.7	54.6	–
8 h	–	–	–	3.52	44.1	11.7
24 h	81	37.7	4.47	3.52	19.1	1.52
48 h	5.03	2.24	–	–	4.62	–
